# RGS4 act = RGS4 potentiators or activators, primary screen, cell-based, HEK293 M3R inducible RGS4, calcium flux. carbachol calcium flux Fluo4; active compounds read low. B-score at 10 µM. 310,000 compounds, 0.92% hits;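 active = B-score of the integrated calcium signal more than 4 SD below the library mean, with starting fluorescence not abnormally high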;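 also: negative B-score means reduced calcium response which marks RGS4 activation or potentiation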
#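 Detection: kinetic calcium fluorescence imaging with Fluo4-AM dye, 2 µM / Material: HEK293 cells with stable M3R and inducible RGS4 / Schedule: recording 10 s baseline at 1 Hz, 100 s post-agonist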
# MrgX1 allo act = positive allosteric modulators of MrgX1, primary screen, HEK293 cells, Fluo-4 calcium flux; B-score at 10 µM; 310,000 compounds, 0.63% hits; FDSS; active compounds read high; AID 588675, 2011;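 active = plate-corrected calcium response at least 3 library SD above typical, normal starting fluorescence, not activating the receptor alone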;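 also: compound read alongside a low EC10 to EC30 dose of BAM8-22 agonist; peak minus trough fluorescence over baseline measured at the second addition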
# Target sequence (Q96LB2 whole entry, looked up): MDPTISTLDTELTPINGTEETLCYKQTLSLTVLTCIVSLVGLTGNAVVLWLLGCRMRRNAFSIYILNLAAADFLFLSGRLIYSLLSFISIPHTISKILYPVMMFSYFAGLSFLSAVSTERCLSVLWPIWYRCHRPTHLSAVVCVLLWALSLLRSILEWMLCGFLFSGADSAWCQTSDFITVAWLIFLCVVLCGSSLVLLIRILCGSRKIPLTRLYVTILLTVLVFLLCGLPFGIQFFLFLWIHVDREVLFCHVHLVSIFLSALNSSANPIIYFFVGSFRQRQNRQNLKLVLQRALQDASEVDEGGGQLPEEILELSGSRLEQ
# RGS4 block = RGS4 inhibitors, primary screen, cell-based, HEK293 M3R inducible RGS4, calcium flux. 310,000 compounds, 0.45% hits. Fluo-4 calcium flux; active compounds read high; triggered by carbachol at its EC20. Regulator of G-protein signaling 4 (Homo sapiens), P49798. B-score at 10 µM. AID 463165, 2010;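 active = B-score, a plate-corrected calcium signal, over three deviations above library mean, with baseline fluorescence within five deviations of library mean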;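 also: RGS4 expression induced by doxycycline in cells with stable M3 receptor; B-score is computed from the integrated fluorescence ratio over baseline after carbachol; higher B-score means a larger calcium signal and so more RGS4 inhibition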
# Target sequence (P49798 whole entry, looked up): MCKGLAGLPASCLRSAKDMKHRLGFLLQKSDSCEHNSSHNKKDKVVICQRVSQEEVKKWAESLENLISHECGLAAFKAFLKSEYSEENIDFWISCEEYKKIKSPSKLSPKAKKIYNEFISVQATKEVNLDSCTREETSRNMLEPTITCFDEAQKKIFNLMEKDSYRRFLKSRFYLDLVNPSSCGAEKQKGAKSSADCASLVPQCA
# MrgX1 antag = antagonists of human MrgX1 receptor, primary screen, HEK293 cells, Fluo-4 calcium flux; B-score at 10 µM; 310,000 compounds, 1.3% hits; AID 588676, 2011; BAM8-22 antagonism; active compounds read low;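 active = calcium-response B-score plate-corrected more than 3 library SD below zero, starting fluorescence within 5 deviations, no agonist response on first addition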;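 also: peak minus trough fluorescence over baseline after final BAM8-22 challenge near maximal dose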
# MrgX1 agonist = agonists of human MrgX1 receptor, primary screen, HEK293 cells, Fluo-4 calcium flux; Mas-related G-protein coupled receptor member X1 (Homo sapiens), Q96LB2; Fluo-4 calcium fluorescence, agonist mode; active compounds read high; B-score at 10 µM; 310,000 compounds, 0.44% hits; AID 588627, 2011;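 active = calcium response B-score plate-corrected fluorescence ratio at least 3 library SD, with starting fluorescence B-score inside 5 SD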
#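 times = overnight plating, then 30 min 37 °C plus 30 min room-temperature dye loading | assay system = stable human MrgX1 HEK293 cell line | input = fifteen thousand cells per well | signal = kinetic calcium dye fluorescence, Fluo-4 NW | dosing = compound delivered in addition one of three | read-out = B-scored fluorescence response ratio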
# MrgX1 PAM conf = MrgX1 positive allosteric modulators, duplicate retest, confirmation, HEK293 cells, Fluo-4 calcium flux; shares compounds with MrgX1 allo act; Fluo-4 calcium fluorescence, FDSS; activation (ratio percentage), % at 10 µM; 1,200 compounds, 13% hits; AID 602413, 2012;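 active = ratio at least 3 SD above the weak peptide control, stable starting fluorescence, no direct agonism earlier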;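 also: compound followed by low BAM8-22 agonist challenge near EC20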
# HEK293 Ca flux = nonspecific calcium signal in parental HEK293, confirmation, counter-screen for MrgX1 antagonist project, parental HEK293 cells, Fluo-4 calcium flux; fluorescence ratio F(max-min)/F0 at 10 µM; 4,000 compounds, 2% hits; shares compounds with MrgX1 antag; Fluo-4 calcium fluorescence, FDSS; AID 624111, 2012;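 active = duplicate-averaged calcium fluorescence ratio at least three times the standard deviation of buffer wells, a nonspecific response in parental cells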
# HEK293 Ca counter = calcium response in parental HEK293 cells, primary screen, counter-screen for MrgX1 allosteric activator project, cell-based, Fluo-4 calcium flux, duplicate. shares compounds with MrgX1 antag. Fluo-4 fluorescence ratio; active compounds read high. fluorescence ratio F(max-min)/F0 at 10 µM. 4,000 compounds, 0.4% hits. AID 624114, 2012;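 active = calcium fluorescence ratio, averaged over duplicates, at least 3 SD of the buffer-well ratio, meaning a nonspecific response in receptor-free cells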;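 also: untransfected parental HEK293 lacking MrgX1 used as counterscreen for MrgX1 allosteric activators; fluorescence change taken during the second addition on a kinetic imager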
# HEK293 Ca cntr2 = calcium response in parental HEK293 cells, primary screen, counter-screen for MrgX1 agonist project, cell-based, Fluo-4 calcium flux, duplicate, agonist mode | Fluo-4 calcium fluorescence (FDSS); active compounds read high | shares compounds with MrgX1 antag | 4,000 compounds, 8.7% hits | fluorescence ratio F(max-min)/F0 at 10 µM | AID 624115, 2012;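 active = calcium fluorescence ratio at least three times the spread of buffer wells, meaning a non-specific response in parental cells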
# Starred values were filed as active, the others as inactive; i = inactive; . = no result shown. This is a sample that favours compounds with a hit; in the whole collection about 3.5% have one here.
SMILES,RGS4 act,MrgX1 allo act,RGS4 block,MrgX1 antag,MrgX1 agonist,MrgX1 PAM conf,HEK293 Ca flux,HEK293 Ca counter,HEK293 Ca cntr2
O=C(c1ccc(C23CC4CC(CC(C4)C2)C3)o1)N1CCOCC1,i,11*,i,i,i,i,i,i,i
O=C(NC1CCCCC1)c1ccccc1C(F)(F)F,i,8.6*,i,i,i,i,i,i,i
CCOC(=O)c1cnc(-c2ccccc2)nc1N,i,10*,i,i,i,i,i,i,i
Cc1ccc(-c2csc3ncnc(NCCC(=O)O)c23)cc1C,i,6.7*,i,i,i,i,i,i,i
Nc1ccc2c(c1)Oc1ccccc1C=C2,i,12*,i,i,i,i,i,i,46*
O=C(Cn1cnc([N+](=O)[O-])c1)NCc1ccc(F)cc1,i,i,i,i,i,.,.,.,.
O=C(C(NS(=O)(=O)c1cccs1)c1ccccc1)N1CCN(c2ccccc2)CC1 (stereo unspecified),i,21*,i,i,i,i,i,i,i
c1ccc2cc(OCCOCCOc3ccc4ccccc4c3)ccc2c1,i,13*,i,i,i,i,i,i,i
CC(=O)Nc1scc(C)c1-c1nc2ccccc2s1,i,i,i,i,i,.,.,.,.
CC12CCC(C(=O)Nc3ccc(SC(F)F)cc3)(CC1=O)C2(C)C (stereo unspecified),i,6.7*,i,i,i,i,i,i,i
COc1nc(N)nc(NC23CC4CC(CC(C4)C2)C3)n1,i,15*,i,i,i,22%*,i,i,i
Cn1cccc1-c1nc2ccc(NC(=O)c3ccccc3)cc2[nH]1,i,7.2*,i,i,i,39%*,i,i,i
Cc1cc(C2CC(=O)Nc3ccccc3S2)c(C)s1 (stereo unspecified),i,i,i,i,i,.,.,.,.
Cc1ccc(NC(=O)C(=O)NCCCN2CC(C(=O)O)CC2=O)cc1 (stereo unspecified),i,i,i,i,i,.,.,.,.
Cc1ccc(-c2sc(C(=O)NN)c(C)c2C#N)cc1,i,i,i,i,i,.,.,.,.
COCCN(C(=O)COC(=O)C1(c2ccccc2)CC1)c1c(N)n(CC(C)C)c(=O)[nH]c1=O,i,i,i,i,i,.,.,.,.
Cn1c(SCC(=O)Nc2ccc3c(c2)n(C)c(=O)n3C)nnc1-c1ccncc1,i,i,i,i,i,.,.,.,.
O=S(=O)(NC(=S)NC1CCCCC1)c1ccc(Cl)cc1,i,17*,i,i,i,23%*,i,i,i
CN1CCC(N(C)CC(C)(C)NS(=O)(=O)c2ccccc2)CC1,i,i,i,i,i,.,.,.,.
O=C(N[C@@H](Cc1c[nH]c2ccccc12)C(=O)O)c1ccccc1Cl,i,17*,i,i,i,i,i,i,i
CCCCc1cn([C@@H](CCCCN)C(=O)N2CCNCC2)nn1,i,i,i,i,i,.,.,.,.
Cc1cccc2cc3ccccc3nc12,i,9.2*,i,i,i,i,i,i,i
CCCCc1cc(=O)oc2cc(OC(C)C(=O)NCc3ccccn3)c(Cl)cc12 (stereo unspecified),i,13*,i,i,i,i,i,i,i
Oc1ccc(Nc2nc(NCC3CCCO3)c3ccccc3n2)cc1 (stereo unspecified),i,.,i,.,.,.,.,.,.
COC(=O)c1cc(C(=O)OC)cc(N2C(=O)CC(Sc3nc(C)cc(C)n3)C2=O)c1 (stereo unspecified),i,i,i,i,i,.,.,.,.
SMILES,RGS4 act,MrgX1 allo act,RGS4 block,MrgX1 antag,MrgX1 agonist,MrgX1 PAM conf,HEK293 Ca flux,HEK293 Ca counter,HEK293 Ca cntr2
COc1ccc(C)cc1NC(=O)C(C)N(c1ccc(C)cc1)S(C)(=O)=O (stereo unspecified),i,7.6*,i,i,i,i,i,i,i
O=C(NCCC1CC1(Cl)Cl)Nc1ccccc1 (stereo unspecified),i,i,i,i,i,.,.,.,.
O=C(Nc1cccc(Cl)c1)c1ccc2ncsc2c1,i,7.7*,i,i,i,i,i,i,i
CC(C)n1c(O)c(N=NC(=O)Cn2ccc(C(F)(F)F)n2)c2ccccc21,i,i,i,i,i,.,.,.,.
Cc1cc(OCC(=O)Nc2ccc(N3CCN(C(=O)c4ccco4)CC3)cc2)cc(C)c1Cl,i,i,i,i,i,.,.,.,.
CC(NC(=O)Cc1ccc(NC2=NC3CS(=O)(=O)CC3S2)cc1)c1ccccc1 (stereo unspecified),i,i,i,i,i,.,.,.,.
O=S(=O)(Cc1ccccc1)Nc1ccccc1,i,i,i,i,i,.,.,.,.
CC1O[C@@H](O[C@H](C)CC[C@@H](C)O)C(O)C[C@H]1O (stereo partly specified),i,i,i,i,i,.,.,.,.
COc1ccccc1N1CCN(C(=O)CSc2nc3ccccc3nc2N2CCCCC2)CC1,i,i,i,i,i,.,.,.,.
O=C(Nc1ccccc1C(=O)O)c1cccc(NC(=O)c2ccc(Br)o2)c1,i,17*,i,i,i,i,i,i,i
CCN(CC(=O)Nc1c(F)cccc1F)C(=O)CNC(=O)c1ccc(Br)o1,i,i,i,i,i,.,.,.,.
